Active and inactive are the calls of the source. The calls are words filed in the database; no cut-off is given here.
Assays:
HepG2 [1] = assay: Antiproliferation activity against human HepG2 cells assessed as cell growth inhibition measured after 72 hrs by MTT assay; format: functional
Outline: (§1)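 Cells grown in RPMI-1640 with 10% FBS at 37 °C, 5% CO2, seeded at 4−7 × 10³ cells/well and left to adhere overnight. Exposed to a range of concentrations for 72 h, then MTT (2.5 mg/mL stock) added for 4 h. Formazan dissolved in DMSO and absorbance read at 570 nm. GI50 taken as the concentration giving 50% growth inhibition, reported as mean ± SD of at least three independent experiments.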

[2] = Inhibition of porcine brain tubulin polymerization measured every 60 sec for 60 mins in presence of GTP by fluorescence assay; parameters: species or system Sus scrofa
Outline: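 Fluorescence kit assay using 2 mg/mL porcine brain tubulin with 2 mM MgCl₂, 0.5 mM EGTA, 1 mM GTP and 15% glycerol. Compound at various concentrations preincubated 1 min at 37 °C before adding the tubulin mix. Read at ex 355/em 460 nm every 60 s for 60 min. IC50 is the concentration giving 50% inhibition at 60 min; mean ± SD of ≥3 independent experiments.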

HCT-116 = assay: Antiproliferation activity against human HCT116 cells assessed as cell growth inhibition measured after 72 hrs by MTT assay; format: functional; outline: as §1
A549 = assay: Antiproliferation activity against human A549 cells assessed as cell growth inhibition measured after 72 hrs by MTT assay; format: functional; outline: as §1
HepG2 [3] = assay: Induction of apoptosis in human HepG2 cells assessed as PARP cleavage at 20 nM incubated for 24 hrs by western blot analysis; format: functional, cell-based
Outline: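 Lysates (20 μg protein) run on 10% polyacrylamide gel, transferred to PVDF, blocked in 5% nonfat milk, probed overnight at 4 °C for cleaved PARP. HRP secondary, ECL detection, densitometry; one-way ANOVA with Dunnett's test vs control.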

[4] = Cytotoxicity against human L02 cells assessed as assessed as cell growth inhibition measured after 72 hrs by MTT assay; format: cell-based
Outline: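 LO2 normal liver cells cultured in RPMI-1640/10% FBS at 37 °C, 5% CO2 and seeded at 4−7 × 10³ cells/well. Graded concentrations applied for 72 h, then MTT readout at 570 nm. GI50 is the concentration giving 50% growth inhibition, mean ± SD of at least three independent experiments.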

[5] = Selectivity index, ratio of GI50 for cytotoxicity against human L02 cells to GI50 for antiproliferation activity against human HepG2 cells assessed as cell growth inhibition measured after 72 hrs by MTT assay; format: toxicity, cell-based; details: L02 cells and HepG2 cells, read-out: RatioGI50
Outline: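 MTT assay: cells seeded 4–7 × 10³/well, adhered overnight, exposed to a concentration series for 72 h. MTT (2.5 mg/mL stock) added for 4 h, crystals dissolved in DMSO, absorbance read at 570 nm. GI50 is mean ± SD of ≥3 independent experiments. Selectivity = GI50 on normal LO2 / GI50 on HepG2. Resistance fold = GI50 on resistant cells / GI50 on sensitive cells.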

HepG2 [6] = assay: Inhibition of cell migration in human HepG2 cells at 10 nM measured after 24 hrs by inverted light microscopy method based wound healing assay relative to control; format: functional
Outline: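 Confluent HepG2 monolayer (seeded 3 × 10⁵ cells/well) scratched with a pipette tip and washed with PBS. Incubated in serum-free DMEM with compound at 2.5, 5 or 10 nM for 24 h; CA-4 run in parallel, DMSO as vehicle. Wound imaged at 0 and 24 h by inverted microscope and compared with control.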

[7] = Antiproliferation activity against human A549/Taxol cells assessed as cell growth inhibition measured after 72 hrs by MTT assay; format: functional; outline: as §1
[8] = Resistance index, ratio of GI50 for antiproliferation activity against human A549/Taxol cells to GI50 for antiproliferation activity against human A549 cells assessed as cell growth inhibition measured after 72 hrs by MTT assay

| Structure (SMILES) | GI50 (HepG2 [1]) [nM] | IC50 [2] [nM] | GI50 (HCT-116) [nM] | GI50 (A549) [nM] | Activity (HepG2 [3]) | GI50 at 72 h [4] [nM] | selectivity ratio at 72 h [5] | inhibition at 0.01 µM (HepG2 [6]) [%] | GI50 [7] [nM] | RatioGI50 [8] |
| --- | --- | --- | --- | --- | --- | --- | --- | --- | --- | --- |
| CCOc1cc2c(cc1OCCCO)-c1c(c(Nc3cccc(C(=O)OC)c3)nn1C)C2 | 7.1 | 5900 | 12.3 | 8.1 | – | – | – | – | – | – |
| CCOc1cc2c(cc1OCCCO)-c1c(c(Nc3cccc(C(=O)OC(C)C)c3)nn1C)C2 | 36.7 | 7700 | 103 | 164 | – | – | – | – | – | – |
| CCOc1cc2c(cc1OCC(N)=O)-c1c(c(Nc3cccc(C(=O)CC)c3)nn1C)C2 | 9.2 | 4100 | 27 | 21.4 | – | – | – | – | – | – |
| CCOc1cc2c(cc1OCC(N)=O)-c1c(c(Nc3cccc(C#N)c3)nn1C)C2 | 66.9 | 9900 | 361 | 166 | – | – | – | – | – | – |
| CCOc1cccc(Nc2nn(C)c3c2Cc2cc(OCC)c(OCC(=O)O)cc2-3)c1 | 1640 | > 20000 | 1270 | 8660 | – | – | – | – | – | – |
| COc1cc2c(c(OC)c1OC)-c1ccc(OC)c(=O)cc1[C@@H](NC(C)=O)CC2 | – | – | – | – | Active | – | – | – | – | – |
| CCCOc1cc2c(cc1OCC)Cc1c(Nc3cccc(OCC)c3)nn(C)c1-2 | 397 | 14600 | 129 | 512 | – | – | – | – | – | – |
| CCOc1cccc(Nc2nn(C)c3c2Cc2cc(OCc4ccc(OC)cc4)c(OCC(N)=O)cc2-3)c1 | 3070 | > 20000 | 16600 | 3080 | – | – | – | – | – | – |
| CCOc1ccc(Nc2nn(C)c3c2Cc2cc(OCC)c(OCC(N)=O)cc2-3)cc1 | 1910 | > 20000 | 4310 | 15000 | – | – | – | – | – | – |
| CCOc1cccc(Nc2nn(C)c3c2Cc2cc(OCC)c(OCC(N)=O)cc2-3)n1 | 17.1 | 4100 | 19 | 62.5 | – | – | – | – | – | – |
| CCCCOc1cc2c(cc1OCC(N)=O)-c1c(c(Nc3cccc(OCC)c3)nn1C)C2 | 2760 | > 20000 | 4770 | 19900 | – | – | – | – | – | – |
| CCOC(=O)c1cccc(Nc2nn(C)c3c2Cc2cc(OCC)c(OCCCO)cc2-3)c1 | 3.3 | 3500 | 7.7 | 5.3 | – | – | – | – | – | – |
| COc1ccc(/C=C\c2cc(OC)c(OC)c(OC)c2)cc1O [COMBRETASTATIN A4] | 6.1 | 2300 | 2.4 | 4.8 | – | 333 | 55 | 47 | 20.4 | 4 |
| CCOc1cc2c(cc1OCCCO)-c1c(c(Nc3cccc(C#N)c3)nn1C)C2 | 42.9 | 9100 | 151 | 176 | – | – | – | – | – | – |
| CCOc1cc2c(cc1OCC(N)=O)-c1c(c(Nc3cccc(C(=O)OC)c3)nn1C)C2 | 4.3 | 4500 | 9.7 | 3 | – | – | – | – | – | – |
| CCOc1cccc(Nc2nn(C)c3c2Cc2cc(OCC)c(OCCCO)cc2-3)c1 | 15.7 | 5800 | 10.4 | 94.4 | – | – | – | – | – | – |
| CCOc1cccc(Nc2nn(C)c3c2Cc2cc(OC)c(OCC(N)=O)cc2-3)c1 | 15 | 13400 | 26.5 | 19.6 | – | – | – | – | – | – |

— ChEMBL document CHEMBL4699650, “SAR Investigation and Discovery of Water-Soluble 1-Methyl-1,4-dihydroindeno[1,2-c]pyrazoles as Potent Tubulin Polymerization Inhibitors” (J Med Chem, 2020)
